Test results published in ChEMBL document CHEMBL3352184, “6-Deoxy-13-hydroxy-8,11-dione-dihydrogranaticin B, an intermediate in granaticin biosynthesis, from Streptomyces sp. CPCC 200532” (J Nat Prod, 2014).
Activity calls are given as the source filed them. The rule behind the calls is not given here.

How the values were obtained:
HepG2 = test: Cytotoxicity against human HepG2 cells by MTT assay; type: functional, cell-based
Summary of the method: (§1)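 MTT read-out on cancer cell lines exposed to a series of concentrations per compound (ranges spanning roughly 0.6–372.1 μM); compounds dissolved in DMSO, final DMSO 0.1%.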

A549 = test: Cytotoxicity against human A549 cells by MTT assay; type: functional, cell-based; summary of the method: as §1
[1] = Cytotoxicity against human HCT116 cells by MTT assay; type: functional, cell-based; details: HCT-116; summary of the method: as §1
HeLa = test: Cytotoxicity against human HeLa cells by MTT assay; type: functional, cell-based; summary of the method: as §1
Bacillus subtilis = test: Antibacterial activity against Bacillus subtilis CMCC 63501 after 16 to 18 hrs by filter paper disk assay; type: functional, organism-based

Structure (SMILES)	IC50 (HepG2)	IC50 (A549)	IC50 [1]	IC50 (HeLa)	Activity (Bacillus subtilis)
C[C@@H]1O[C@H]2CC(=O)O[C@H]2C2=C1C(=O)c1c(O)c3c(c(O)c1C2=O)[C@H]1C[C@@H](O)[C@]3(O)[C@@H](C)O1	6.6 µM	1.3 µM	11 µM	0.7 µM	
C[C@@H]1O[C@@H](CC(=O)O)CC2=C1C(=O)c1c(O)c3c(c(O)c1C2=O)[C@H]1C[C@@H](O[C@H]2CC[C@H](O)[C@H](C)O2)[C@@]3(O)[C@@H](C)O1					Active
C[C@@H]1O[C@@H](CC(=O)O)Cc2cc3c(c(O)c21)C(=O)C1=C(C3=O)[C@H]2C[C@@H](O[C@H]3CC[C@H](O)[C@H](C)O3)[C@@]1(O)[C@@H](C)O2	18.8 µM	37.6 µM	13.1 µM	20.2 µM	
C[C@@H]1O[C@H]2CC(=O)O[C@H]2C2=C1C(=O)c1c(O)c3c(c(O)c1C2=O)[C@H]1C[C@@H](O[C@H]2CC[C@H](O)[C@H](C)O2)[C@@]3(O)[C@@H](C)O1 [GRANATICIN B]	5.8 µM	1.9 µM	14.8 µM	1.6 µM	Active
C[C@@H]1O[C@@H](CC(=O)O)Cc2cc3c(c(O)c21)C(=O)C1=C(C3=O)[C@H]2C[C@@H](O)[C@@]1(O)[C@@H](C)O2	148 µM	197 µM	179 µM	297 µM	
